In ChEMBL document CHEMBL1142858, “Conformationally constrained analogues of diacylglycerol (DAG). 27. Modulation of membrane translocation of protein kinase C (PKC) isozymes alpha and delta by diacylglycerol lactones (DAG-lactones) containing rigid-rod acyl groups” (J Med Chem, 2007):
pEC50, pKi: −log10 of the molar value. Activity calls are given as the source filed them. The rule behind the calls is not given here.

Legend:
CHO [1] = assay: Translocation of PKCdelta from cytosol to membrane in CHO cells; type: functional, cell-based; settings: Cricetulus griseus
Outline: (§1)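 CHO cells in F12-K with 10% FBS are transfected with GFP-tagged PKC alpha or PKC delta. Live cells are imaged by confocal microscopy with 488 nm excitation, time-lapse every 30 s. Redistribution from cytosol to plasma and internal membranes is followed before and after ligand addition at 10 or 20 µM, over up to about 120 min. Three independent experiments.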

[2] = Stimulation of ERK phosphorylation in LNCaP cells after 30 min; type: functional, cell-based; settings: Homo sapiens, 0.5 h
Outline: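 LNCaP prostate cells in RPMI-1640 with 10% FBS, plated at about 60% confluency and treated 24 h later with a range of concentrations for 15 or 30 min. Cells were washed with PBS and total lysates run on 10% SDS-PAGE, blotted and probed with anti-phosphoERK. Band intensity was expressed relative to 100 nM PMA (= 100%). Approximate EC50 was read from the graph; mean ± SEM of three experiments.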

[3] = Inhibition of cell proliferation in WEHI231 cell line after 48 hrs; type: functional, cell-based; settings: Mus musculus, WEHI231, 48 h
Outline: (§2)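 WEHI-231 cells in DMEM with 10% FBS and 50 µM β-mercaptoethanol are plated at 1 × 10⁵ viable cells/mL and dosed 24 h later (final DMSO 0.1%) for 48 h. Cells are triturated to single-cell suspension and counted on a Coulter counter. Counts are given as % of the DMSO control. Mean ± SEM of three independent experiments.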

[4] = target: Protein kinase C alpha type (Homo sapiens, UniProt P17252); assay: Displacement of [3H]PDBu from PKCalpha
Outline: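 Competition with [3H]PDBu for binding to recombinant single isozyme PKC alpha in the presence of phosphatidylserine. ID50 is taken from a least-squares fit of a sigmoidal competition curve. Ki = ID50/(1 + L/Kd), where L is free [3H]PDBu at the ID50 and Kd is the [3H]PDBu dissociation constant. Mean ± standard error, three determinations.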

CHO [5] = assay: Translocation of PKCalpha from cytosol to membrane in CHO cells; type: functional, cell-based; settings: Cricetulus griseus; outline: as §1
[6] = Inhibition of cell proliferation in WEHI231 cell line at 10 uM after 48 hrs; type: functional; settings: Mus musculus, WEHI231, 48 h; outline: as §2
U-937 [7] = assay: Induction of attachment of U937 cells after 48 hrs; type: functional, cell-based; settings: Homo sapiens; for pEC50: U-937, 48 h
Outline: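 U937 monocytes in RPMI-1640 with 10% FBS are plated at 1 × 10⁵ cells/mL and exposed (final DMSO 0.1%) for 48 h. Non-attached cells and attached cells (after trypsinization) are counted on a Coulter counter. Attached cells are expressed as % of total cells. Mean ± SEM of three independent experiments.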

[8] = Induction of IL6 secretion in WEHI231 cells at 30 uM after 24 hrs relative to 10 uM PMA; type: functional, Mus musculus; settings: in the assay text read “10 nM PMA” for “10 uM PMA”
Outline: (§3)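 WEHI-231 cells are grown in DMEM with 10% FBS and 50 µM β-mercaptoethanol. They are plated at 1 × 10⁵ viable cells/mL and dosed 24 h later (final DMSO 0.1%) for 6 or 24 h. IL-6 in the supernatant is measured by ELISA, one measurement per experiment. It is expressed as % of IL-6 induced by 10 nM PMA at 6 h.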

[9] = Induction of IL6 secretion in WEHI231 cells at 30 uM after 6 hrs relative to 10 uM PMA; type: functional, Mus musculus; settings: in the assay text read “10 nM PMA” for “10 uM PMA”; outline: as §3
CHO [10] = assay: Translocation of PKCalpha from cytosol to membrane in CHO cells at 20 uM after 120 mins; type: functional, cell-based; settings: Cricetulus griseus; outline: as §1
U-937 [11] = assay: Reduction of PMA-induced attachment of U937 cells at 30 uM after 48 hrs; type: functional, cell-based; settings: Homo sapiens
CHO [12] = assay: Translocation of PKC from cytosol to membrane in CHO cells; type: functional, cell-based; settings: Cricetulus griseus; outline: as §1
LNCaP = assay: Stimulation of ERK phosphorylation in LNCaP cells at 10 uM after 30 min relative to PMA; type: cell-based; settings: Homo sapiens
Outline: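 LNCaP prostate cells in RPMI-1640 with 10% FBS are plated at about 60% confluency and treated 24 h later for 15 or 30 min. Cells are PBS-washed and lysed, and lysates go through 10% SDS-PAGE and immunoblotting with anti-phosphoERK. Phospho-ERK band intensity is expressed relative to 100 nM PMA (= 100%).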

Structure (SMILES): C#Cc1ccc(C#Cc2ccc(C(=O)OCC3(CO)CC(=C(C)C)C(=O)O3)cc2)cc1 (centres undefined)
- Activity (CHO [1]): Active
- pEC50 [2]: 6.40
- pEC50 [3]: 5.52
- pKi [4]: 8.28
- Activity (CHO [5]): Active

Structure (SMILES): COC(=O)COc1ccc(C#Cc2ccc(C#Cc3ccc(C#Cc4ccc(C(=O)OCC5(CO)CC(=C(C)C)C(=O)O5)cc4)cc3)cc2)cc1 (centres undefined)
- pKi [4]: 6.90

Structure (SMILES): CC(C)=C1CC(CO)(COC(=O)c2ccc(C#Cc3ccc(C#Cc4ccc(OCCOCCOCCOC(=O)N(CC(=O)OC(C)(C)C)CC(=O)OC(C)(C)C)cc4)cc3)cc2)OC1=O (centres undefined)
- inhibition at 10 µM [6]: 35%
- Activity (U-937 [7]): Active
- pKi [4]: 7.74

Structure (SMILES): CCCCCCCCCC(=O)OCC1(CO)CC(=C(C)C)C(=O)O1 (centres undefined)
- Activity (CHO [1]): Active
- pEC50 [2]: 5.52
- Activity [8]: 25%
- Activity (U-937 [7]): inactive
- pKi [4]: 7.80
- Activity (CHO [5]): Active
- Activity [9]: 80%

Structure (SMILES): C#Cc1ccc(C#Cc2ccc(C#Cc3ccc(C(=O)OCC4(CO)CC(=C(C)C)C(=O)O4)cc3)cc2)cc1 (centres undefined)
- Activity (CHO [10]): Active
- pEC50 [3]: 6.40
- pEC50 (U-937 [7]): 6.60
- pKi [4]: 7.94
- Activity (U-937 [11]): Active

Structure (SMILES): CC(C)=C1CC(CO)(COC(=O)c2ccc(C#Cc3ccc(C#Cc4ccc(OCCOCCOCCOC(=O)N(CC(=O)O)CC(=O)O)cc4)cc3)cc2)OC1=O (centres undefined)
- Activity (CHO [12]): Active
- pKi [4]: 5.86

Structure (SMILES): COC(=O)CCCCCCCCCCCCCCCOc1ccc(C#Cc2ccc(C#Cc3ccc(C(=O)OCC4(CO)CC(=C(C)C)C(=O)O4)cc3)cc2)cc1 (centres undefined)
- Activity (LNCaP): Active
- pEC50 [3]: 5.52
- pEC50 (U-937 [7]): 6.00
- pKi [4]: 7.28

Structure (SMILES): CCCCCCCCCCCCCC(=O)O[C@@H]1[C@@H](C)[C@@]2(O)[C@@H](C=C(CO)C[C@]3(O)C(=O)C(C)=C[C@@H]23)[C@@H]2C(C)(C)[C@]12OC(C)=O [PHORBOL MYRISTATE ACETATE]
- pEC50 [3]: 9.07
- pEC50 (U-937 [7]): 9.35

Structure (SMILES): COc1ccc(C#Cc2ccc(C#Cc3ccc(C(=O)OCC4(CO)CC(=C(C)C)C(=O)O4)cc3)cc2)cc1 (centres undefined)
- pEC50 [3]: 6.37
- pEC50 (U-937 [7]): 6.59
- pKi [4]: 8.23

Structure (SMILES): COC(=O)COc1ccc(C#Cc2ccc(C#Cc3ccc(C(=O)OCC4(CO)CC(=C(C)C)C(=O)O4)cc3)cc2)cc1 (centres undefined)
- pKi [4]: 7.80

Structure (SMILES): CC(C)=C1CC(CO)(COC(=O)c2ccc(C#Cc3ccc(C#Cc4ccc(OCCOCCOCCN(CC(=O)OC(C)(C)C)CC(=O)OC(C)(C)C)cc4)cc3)cc2)OC1=O (centres undefined)
- pKi [4]: 6.95
